Experimental data as given in ChEMBL document CHEMBL1155228, “Novel triazole ribonucleoside down-regulates heat shock protein 27 and induces potent anticancer activity on drug-resistant pancreatic cancer” (J Med Chem, 2009).
Activity calls are given as the source filed them. No cut-off for these calls is given here.

Assays:
MIA PaCa-2 [1] = test: Inhibition of chemoresistant human MIAPaCa2 cell proliferation after 48 hrs by MTT assay; format: functional
Method in brief: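 MiaPaCa-2 cells in DMEM with 10% FBS seeded at 15 000/well and left to attach overnight. Medium replaced with fresh medium holding a range of concentrations, or medium alone; gemcitabine control. Incubated 48 h at 37 °C, 5% CO₂, and viable cells measured by MTT. Mean ± SE of three independent experiments.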

MIA PaCa-2 [2] = test: Inhibition of DNA synthesis in chemoresistant human MIAPaCa2 cells assessed as incorporation of [3H]thymidine into DNA after 4 hrs by liquid scintillation counting; format: functional
Method in brief: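 MiaPaCa-2 cells seeded at 15 000/well and treated in exponential growth for 4 h, with gemcitabine as comparator. Then labelled with [³H]thymidine (10 μCi/mL) for 6 h at 37 °C, 5% CO₂. Cells harvested and incorporated radioactivity measured by liquid scintillation counting.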

MIA PaCa-2 [3] = test: Induction of apoptosis in chemoresistant human MIAPaCa2 cells assessed as increase in cell accumulation at sub-G1/G0 phase after 48 hrs by FACS analysis relative to control; format: functional
Method in brief: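 MiaPaCa-2 cells treated 48 h, with untreated and gemcitabine controls. Cells trypsinized, PBS-washed and fixed overnight at 4 °C in cold 70% ethanol. Treated with RNase (500 μg/mL) and stained with propidium iodide (50 μg/mL). Sub-G1/G0 fraction read by flow cytometry on 10⁶ cells; triplicate.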

MIA PaCa-2 [4] = test: Inhibition of Hsp27 mRNA expression in chemoresistant human MIAPaCa2 cells after 24 hrs by RT-PCR analysis; format: functional
Method in brief: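 MiaPaCa-2 cells treated 24 h. Total RNA isolated by TRIzol and reverse-transcribed. SYBR Green real-time PCR run with Hsp27 primers: 45 cycles of 95 °C 5 s, 57 °C 6 s, 72 °C 12 s, followed by a melting curve. Normalized to 18S rRNA; each sample in triplicate.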

MIA PaCa-2 [5] = test: Induction of apoptosis in chemoresistant human MIAPaCa2 cells assessed as increase in caspase 3/7 activation after 48 hrs […] relative to control; format: functional
Mus musculus [6] = test: Toxicity in nude mouse xenografted with human MIAPaCa2 cells assessed as normal growth and behavior at 150 mg/kg, ip administered measured after 3 weeks; conditions: in vivo, 504 h
MIA PaCa-2 [7] = test: Inhibition of Hsp27 protein expression in chemoresistant human MIAPaCa2 cells by alexa fluor 488 staining-based immunofluorescence assay; format: functional, cell-based
Method in brief: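 Treated and untreated MiaPaCa-2 cells fixed in 4% paraformaldehyde and permeabilized with 1% Triton. Incubated with mouse anti-Hsp27 monoclonal (1:500) overnight at 4 °C, blocked in BSA/PBS, then Alexa Fluor 488 secondary (1:750). Nuclei stained with DAPI for imaging.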

MIA PaCa-2 [8] = test: Induction of necrosis in chemoresistant human MIAPaCa2 cells up to 12 hrs by 7-aminoactinomycin D staining-based FACS analysis; format: functional
Method in brief: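 MiaPaCa-2 cells seeded at 500 000 per 6 cm dish and left overnight, then treated or left untreated for 3, 6 and 12 h. Stained with 7-AAD for 15 min at 25 °C, then read immediately by flow cytometry; triplicate.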

MIA PaCa-2 [9] = test: Induction of necrosis in chemoresistant human MIAPaCa2 cells assessed as cell membrane damage associated LDH release up to 300 um after 1 hr; format: functional
Method in brief: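 MiaPaCa-2 cells seeded at 15 000/well; 24 h later exposed to compound in DMSO for 1 h. LDH reaction mixture added 1:1 and incubated 10 min at 25 °C. Lysis buffer set as 100% release and medium as 0%. Result is released LDH over total cellular LDH; triplicate.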

MIA PaCa-2 [10] = test: Induction of apoptosis in chemoresistant human MIAPaCa2 cells assessed as increase in DNA/histone nucleosome release after 48 hrs by ELISA relative to control; format: functional
Method in brief: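 MiaPaCa-2 cells seeded at 15 000/well for 24 h, then treated or left untreated for 48 h. Cells lysed after centrifugation at 200g. Supernatant put on streptavidin plate with biotin anti-histone and peroxidase anti-DNA antibodies, 2 h at room temperature. After washes, substrate added for 20 min and read at 405 nm. Expressed as fold increase in absorbance over control; triplicate.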

Mus musculus [11] = test: Toxicity in nude mouse xenografted with human MIAPaCa2 cells assessed as weight loss at 150 mg/kg, ip administered measured after 3 weeks; conditions: in vivo, 504 h
MIA PaCa-2 [12] = test: Inhibition of Hsp27 protein expression in chemoresistant human MIAPaCa2 cells after 48 hrs by Western blotting; format: functional, cell-based
Method in brief: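 MiaPaCa-2 cells treated and harvested at 48 h. Lysates loaded at 15 μg protein and blotted with rabbit polyclonal anti-human Hsp27 (1:5000) and vinculin reference (1:2000). Detected by enhanced chemiluminescence and band intensities quantified against untreated control.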

MIA PaCa-2 [13] = test: Induction of apoptosis in chemoresistant human MIAPaCa2 cells assessed as increase in caspase 3/7 activation after 48 hrs by […] relative to gemcitabine; format: functional
Method in brief: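 MiaPaCa-2 cells seeded at 15 000/well; 24 h later treated for 48 h, with gemcitabine and no-treatment controls. Apo-ONE homogeneous caspase-3/7 reagent added 1:1 to culture, containing fluorogenic Z-DEVD-R110 substrate. Incubated 30 min at room temperature, then fluorescence read. Triplicate.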

MIA PaCa-2 [14] = test: Antitumor activity against human MIAPaCa2 cells xenografted in nude mouse assessed as reduction in tumor volume at 150 mg/kg, ip administered measured after 3 weeks; set-up: scale not given: the % may be the effect or the level left; conditions: route intraperitoneal

In the case of `CCCCCc1ccc(CCc2nc(C(N)=O)n([C@@H]3O[C@H](CO)[C@@H](O)[C@H]3O)n2)cc1`, the inhibition (MIA PaCa-2 [1]) is reported as “inactive”.

With `CCCc1ccc(C#Cc2nc(C(N)=O)n([C@@H]3O[C@H](CO)[C@@H](O)[C@H]3O)n2)cc1` the inhibition (MIA PaCa-2 [1]) was “inactive”.

With `CCCCCc1ccc(C#Cc2nc(C(N)=O)n(COCCO)n2)cc1` the inhibition (MIA PaCa-2 [1]) was “inactive”.

`Cc1ccc(C#Cc2nc(C(N)=O)n([C@@H]3O[C@H](CO)[C@@H](O)[C@H]3O)n2)cc1` was tested, and the inhibition (MIA PaCa-2 [1]) was “inactive”.

For `CCCCCc1ccc(-c2cn(-c3nc(C(N)=O)n([C@@H]4O[C@H](CO)[C@@H](O)[C@H]4O)n3)nn2)cc1`, the inhibition (MIA PaCa-2 [1]) was “inactive”.

With `COC(=O)c1nc(C#Cc2ccc(C(F)(F)F)cc2)nn1[C@@H]1O[C@H](COC(C)=O)[C@@H](OC(C)=O)[C@H]1OC(C)=O` the inhibition (MIA PaCa-2 [1]) was “inactive”.

With `CCCCCc1ccc(C#Cc2nc(C(N)=O)nn2[C@@H]2O[C@H](CO)[C@@H](O)[C@H]2O)cc1` the inhibition (MIA PaCa-2 [1]) was “inactive”.

With `CCCCCc1ccc(C#Cc2nc(C(=O)OC)n([C@@H]3O[C@H](COC(C)=O)[C@@H](OC(C)=O)[C@H]3OC(C)=O)n2)cc1` the inhibition (MIA PaCa-2 [1]) was “inactive”.

`NC(=O)c1nc(C#Cc2ccc(C(F)(F)F)cc2)nn1[C@@H]1O[C@H](CO)[C@@H](O)[C@H]1O` was tested, and the inhibition (MIA PaCa-2 [1]) was “inactive”.

`CCCCCc1ccc(-c2nc(C(N)=O)n([C@@H]3O[C@H](CO)[C@@H](O)[C@H]3O)n2)cc1` was tested, and the inhibition (MIA PaCa-2 [1]) was “inactive”.

With `CCCCCc1ccc(C#Cc2nc(C(N)=O)n([C@@H]3O[C@H](CO)[C@@H](O)[C@H]3O)n2)cc1` the inhibition (MIA PaCa-2 [2]) was “inactive”, the “fold change (FC)” value (MIA PaCa-2 [3]) was 14 and the “inhibition (INH)” value (MIA PaCa-2 [4]) was 80%. The “fold change (FC)” value (MIA PaCa-2 [5]) was 30, the Activity (Mus musculus [6]) was “Non-toxic” and the inhibition (MIA PaCa-2 [7]) was “Active”. For the same molecule, the Activity (MIA PaCa-2 [8]) was less than 2%, the Activity (MIA PaCa-2 [9]) was less than 2% and the “fold change (FC)” value (MIA PaCa-2 [10]) was 40. The Activity (Mus musculus [11]) was “Non-toxic”, the inhibition (MIA PaCa-2 [12]) was “Active” and the “fold change (FC)” value (MIA PaCa-2 [13]) was 12. The “inhibition (INH)” value (MIA PaCa-2 [1]) was 80% and the Activity (MIA PaCa-2 [14]) was 50%.

With `CCCCCC#Cc1nc(C(N)=O)n([C@@H]2O[C@H](CO)[C@@H](O)[C@H]2O)n1` the inhibition (MIA PaCa-2 [1]) was “inactive”.

`Nc1ccn([C@@H]2O[C@H](CO)[C@@H](O)C2(F)F)c(=O)n1` [GEMCITABINE] was tested, and the “inhibition (INH)” value (MIA PaCa-2 [2]) was greater than 90% and the “inhibition (INH)” value (MIA PaCa-2 [1]) was less than 30%.
